Compound activity: PubChem BioAssay, Broad Institute
A selection: hits, their analogues and other compounds. The true share with any hit is near 2.9%.
ERAP1 HTS inh: ERAP1 (human) enzyme inhibition | Q9NZ08 | recombinant ERAP1, Leu-AMC fluorescence, 60 min | inhibition, % at 10.7 µM | 340,000 tested, 0.15% active;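 active = mean replicate inhibition of at least 30%, or all replicates individually reaching that 30% level; inactive = mean below 30% and not every replicate reaching it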;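 also: 0% = neutral control wells and 100% = L-leucinethiol positive control wells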
SIRT5 inh: blocks human SIRT5 desuccinylation of peptide; Q9NXA8; Purified SirT5, succinyl-peptide AMC, trypsin-coupled fluorescence; inhibition, % at 15 µM; 330,000 tested, 1.1% active; AID 652115; in the data active = inhibition above about 15%; inconclusive = no clear call, values can overlap the other calls
Target sequence (Q9NXA8 whole entry, looked up): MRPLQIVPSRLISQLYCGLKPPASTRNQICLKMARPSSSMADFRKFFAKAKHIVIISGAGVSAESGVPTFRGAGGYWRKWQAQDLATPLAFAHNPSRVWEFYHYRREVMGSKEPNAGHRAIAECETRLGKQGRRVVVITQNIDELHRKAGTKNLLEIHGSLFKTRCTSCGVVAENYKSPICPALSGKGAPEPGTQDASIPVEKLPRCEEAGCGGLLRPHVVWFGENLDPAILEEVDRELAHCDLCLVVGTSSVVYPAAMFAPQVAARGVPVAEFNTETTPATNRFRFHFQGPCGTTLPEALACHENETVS
CAL PDZ FP-1: inhibitors of human CAL PDZ peptide binding | Q9HD26 | purified CAL PDZ, TMR-peptide fluorescence polarization, 1 h | 300,000 tested, 0.92% active | inhibition, % at 24.9 µM;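 active = mean inhibition of at least 30% with at least half of replicates also reaching 30%; inconclusive = no clear call, values can overlap the other calls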;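 also: 0% = DMSO neutral control and 100% = excess unlabeled competitor peptide PRC23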
CAL PDZ FP-2: human CAL PDZ-peptide interaction inhibition; 330,000 tested, 0.02% active; inhibition, % at 20 µM; purified CAL PDZ, TMR-peptide fluorescence polarization, 1 h;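 active = highest replicate inhibition of at least 40%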;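 also: plate controls were DMSO neutral control wells for no effect and unlabeled competitor peptide control wells for full effect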
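Control set: unlabelled peptide and DMSO controls / Material: purified CerCALP PDZ construct / Timing: 1 h incubation at room temperature before polarization reading / Doses: 20 µM, one dose / Detection: fluorescence polarization (mP)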
S100A4 inh HTS: blocks human S100A4 binding to myosin IIA peptide; S100A4/TAMRA-MyoIIA peptide fluorescence polarization; inhibition, % at 10.7 µM; 360,000 tested, 0.14% active;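 active = mean inhibition of at least 70% across replicates, with every replicate also reaching that level; inconclusive = mean inhibition reaches 70% but some replicates fall short; inactive = mean inhibition below 70%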
Target sequence (P26447 whole entry, looked up): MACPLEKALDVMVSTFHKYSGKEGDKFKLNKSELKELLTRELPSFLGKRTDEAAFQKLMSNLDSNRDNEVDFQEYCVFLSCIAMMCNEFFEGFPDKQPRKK
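Material: human S100A4 monomer with TAMRA-labelled myosin IIA peptide; buffer or medium: HEPES pH 7.2 with CaCl2, KCl, NaCl, DTT, Triton; compound dosing: one concentration per compound; schedule: 5 min incubation before reading; benchmarks: neutral control DMSO, positive control TFP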
DENV2 CPE: inhibitors of DENV2 cytopathic effect; DENV2-infected cells, cytopathic effect rescue, plate reader; CPE inhibition, % at 9.99 µM; 350,000 tested, 1.7% active; AID 651640; in the data active = CPE inhibition above about 20%, passing the limit was not always enough; inconclusive = no clear call, values can overlap the other calls; tested in BHK-21 cells;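 also: 0% = median of neutral control wells and 100% = median of positive control wells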
Numbers without * were called inactive; ! = repeats disagree.

`COc1ccc(-c2ccc3c(c2)[C@@H]2[C@@H](CCN2C(=O)c2ccc4c(c2)OCO4)[C@@H](CO)N3C)cc1` gave ERAP1 HTS inh 1.0, SIRT5 inh 6.0, S100A4 inh HTS -0.9 and DENV2 CPE -20.0.
CN(C(=O)c1ccc(Br)o1)C1CCCCC1 was read as ERAP1 HTS inh 4.1, SIRT5 inh 0.5, CAL PDZ FP-1 -5.1, CAL PDZ FP-2 -0.1, S100A4 inh HTS -1.6 and DENV2 CPE 60.8*.
Cc1ccccc1S(=O)(=O)N1CC[C@@H]2[C@H]1c1cc(Br)ccc1N(C)[C@H]2CO was read as DENV2 CPE 66.3*.
Screening COc1ccc(C)cc1C(=O)C1CC(C(=O)O)C(C)(C)C1C (centres undefined) returned CAL PDZ FP-1 -2.3 and CAL PDZ FP-2 -0.4.
`CCC(=O)Nc1ccc2c(c1)OC[C@H](C)N(C(=O)c1cccnc1)C[C@@H](C)[C@@H](OC)CN(C)C2=O` gave ERAP1 HTS inh -3.1, SIRT5 inh 3.2, S100A4 inh HTS -1.3 and DENV2 CPE -5.6.
Screening CCC(=O)N1CC(=O)N2[C@H](CO)[C@@H](c3ccc(C#CC4CCCC4)cc3)[C@@H]2C1 returned ERAP1 HTS inh -0.6, SIRT5 inh -2.0, S100A4 inh HTS -1.2 and DENV2 CPE 8.8.
Cn1ccc(NC(=O)c2ccc(Cl)cc2)n1 was read as ERAP1 HTS inh 3.1, SIRT5 inh 0.3, CAL PDZ FP-1 -1.1, CAL PDZ FP-2 0.4, S100A4 inh HTS -5.9 and DENV2 CPE -2.4.
Screening c1ccc(-c2cnc(CSc3nnc4ccccn34)o2)cc1 returned CAL PDZ FP-1 56.9* and CAL PDZ FP-2 -0.4.
Cc1ccc(-n2c(SCC(=O)NCC3CCCO3)nc3ccccc3c2=O)cc1C (centres undefined) was read as ERAP1 HTS inh 4.8, SIRT5 inh -1.0, CAL PDZ FP-2 -1.1, S100A4 inh HTS 2.0 and DENV2 CPE 18.0.
Cc1cccc(OC(=O)Nc2ccc(C(=O)O)c(O)c2)c1 was read as ERAP1 HTS inh -35.4, SIRT5 inh 34.7*, S100A4 inh HTS -11.5 and DENV2 CPE 13.5.
For C[C@H](CO)N1C[C@H](C)[C@@H](CN(C)Cc2ccc(C(F)(F)F)cc2)Oc2c(NS(=O)(=O)c3ccccc3)cccc2C1=O the results were ERAP1 HTS inh 0.8, SIRT5 inh -2.9, S100A4 inh HTS 8.6 and DENV2 CPE -9.9.
Screening CCc1ccc(Oc2ncnc(N)c2[N+](=O)[O-])cc1 returned ERAP1 HTS inh 2.7, SIRT5 inh -10.3, CAL PDZ FP-1 66.7*, CAL PDZ FP-2 -1.6, S100A4 inh HTS -4.2 and DENV2 CPE 8.5.
For Cc1cc(NS(=O)(=O)c2ccc(NC(=O)COc3ccc(Br)cc3)cc2)nc(C)n1 the results were ERAP1 HTS inh 0.5, SIRT5 inh 33.0*, CAL PDZ FP-1 -6.1, CAL PDZ FP-2 -1.3, S100A4 inh HTS -3.6 and DENV2 CPE -3.1.
`O=C(C[C@@H]1C[C@@H]2c3cc(NS(=O)(=O)c4ccccc4)ccc3O[C@@H]2[C@H](CO)O1)NCC(F)(F)F` gave ERAP1 HTS inh -0.5, SIRT5 inh 1.1, S100A4 inh HTS 4.4 and DENV2 CPE 2.2.
For COc1ccc2c3c(n(C)c2c1)[C@H](CO)N(C(=O)CN1CCOCC1)CC31CN(Cc2ccncc2)C1 the results were ERAP1 HTS inh 5.4, SIRT5 inh -2.1, S100A4 inh HTS 0.6 and DENV2 CPE 36.6*.
Cc1ccc(S(=O)(=O)N[C@H]2CC[C@H](CC(=O)N3CCN(c4ccccc4)CC3)O[C@H]2CO)cc1 was read as ERAP1 HTS inh -0.9, SIRT5 inh -4.1, S100A4 inh HTS -9.6 and DENV2 CPE 1.7.
C[C@@H]1CN([C@@H](C)CO)C(=O)c2cccc(NC(=O)C3CC3)c2O[C@@H]1CN(C)CC1CCCCC1 was read as ERAP1 HTS inh -2.8, SIRT5 inh 6.0, S100A4 inh HTS 9.3 and DENV2 CPE -4.8.
`COc1ccc(C(=O)C[n+]2cccc(Br)c2)cc1` gave ERAP1 HTS inh -3.1, SIRT5 inh -2.2, CAL PDZ FP-1 32.0*, CAL PDZ FP-2 0.0, S100A4 inh HTS -2.0 and DENV2 CPE inconclusive.
Screening COc1ccc(Nc2oc(COc3ccccc3OC)nc2C#N)cc1 returned ERAP1 HTS inh 1.9, SIRT5 inh 28.4*, CAL PDZ FP-1 -1.6, CAL PDZ FP-2 -0.5, S100A4 inh HTS -1.8 and DENV2 CPE -2.9.
`CS(=O)(=O)Nc1ccc2c(c1)[C@@H]1C[C@H](CC(=O)NCc3cc(F)ccc3F)O[C@H](CO)[C@@H]1O2` gave ERAP1 HTS inh -0.7, SIRT5 inh 3.1, S100A4 inh HTS -5.4 and DENV2 CPE 5.5.
Screening CCCNC(=O)N1[C@H](CO)[C@H](c2ccccc2-c2cccc(C)c2)[C@@H]1C#N returned ERAP1 HTS inh 2.1, SIRT5 inh 2.5, S100A4 inh HTS -22.4 and DENV2 CPE -13.4.
Screening O=C(NCc1cccs1)c1ccncc1 returned CAL PDZ FP-1 74.4* and CAL PDZ FP-2 -1.0.
`COc1ccc(CN(C)C[C@H]2OCCCC[C@@H](C)Oc3ccc(NS(=O)(=O)c4ccc(F)cc4)cc3C(=O)N([C@@H](C)CO)C[C@@H]2C)cc1` gave ERAP1 HTS inh -1.2, SIRT5 inh -4.0, S100A4 inh HTS 8.9 and DENV2 CPE inconclusive.
`CSc1nc(-c2ccc(C)cc2)[nH]c1S(=O)(=O)c1ccccc1` gave CAL PDZ FP-1 35.3*.
For CCOC(=O)c1cc(C#N)c(N2CCN(C(=O)c3cccc(C(F)(F)F)c3)CC2)nc1C(F)(F)F the results were ERAP1 HTS inh 3.0, SIRT5 inh -1.3, CAL PDZ FP-1 65.2*, CAL PDZ FP-2 -1.8, S100A4 inh HTS -3.3 and DENV2 CPE -3.8.
`CC(C)CC#Cc1ccc2c(c1)O[C@@H](CN(C)C(=O)NC1CCCC1)[C@H](C)CN([C@H](C)CO)S2(=O)=O` gave ERAP1 HTS inh -1.8, SIRT5 inh 24.5*, S100A4 inh HTS -21.5 and DENV2 CPE 0.9.
CCS(=O)(=O)N1CCC2(CC1)CN(C(=O)Cc1ccccn1)[C@H](CO)c1[nH]c3cc(OC)ccc3c12 was read as ERAP1 HTS inh -5.0, SIRT5 inh 5.3, S100A4 inh HTS 4.2 and DENV2 CPE 13.2.
